# Screens: PubChem, several laboratories
# HTR2A ag = activates the mouse 5-HT2A serotonin receptor. P35363. CHO-K1 mHTR2A beta-arrestin complementation, luminescence; percent of 30 µM serotonin response. activation, % at 7.6 µM. actives 0.66% (n = 360,000). AID 624169;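 active = activation above a run cutoff, the mean activation of all tested compounds plus 3 SD, cut at about 14% in these data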;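 also: 0% = plate median of compound wells and 100% = 30 µM serotonin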
# Target sequence (P35363 whole entry, looked up): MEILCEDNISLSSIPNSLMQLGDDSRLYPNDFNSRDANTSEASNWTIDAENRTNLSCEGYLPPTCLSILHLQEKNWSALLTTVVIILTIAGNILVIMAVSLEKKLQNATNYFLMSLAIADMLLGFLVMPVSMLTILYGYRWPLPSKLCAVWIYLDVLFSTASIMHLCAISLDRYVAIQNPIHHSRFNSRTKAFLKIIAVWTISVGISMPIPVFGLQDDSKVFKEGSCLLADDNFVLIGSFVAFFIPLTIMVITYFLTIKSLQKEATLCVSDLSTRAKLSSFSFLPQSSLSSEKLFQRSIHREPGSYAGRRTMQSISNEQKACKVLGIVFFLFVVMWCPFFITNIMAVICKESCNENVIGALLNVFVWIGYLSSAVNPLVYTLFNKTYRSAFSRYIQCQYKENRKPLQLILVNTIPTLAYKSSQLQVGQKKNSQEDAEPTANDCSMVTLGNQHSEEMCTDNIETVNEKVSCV
# CCR6 antag = CCR6 (human) receptor antagonism; actives 0.49% (n = 340,000); inhibition, % at 20 µM; P51684; CHO-K1 CCR6 PathHunter beta-arrestin, luminescence, CCL20-stimulated;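 active = compounds whose inhibition of the agonist-driven luminescence signal at 20 µM reaches about 50%, limit read from the data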;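 also: cells stimulated with CCL20 at 14 nM final; plate controls were DMSO with CCL20 for no effect and DMSO without agonist for full effect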
# APJ antag = APJ receptor antagonism; P35414; CHO-K1 APJ beta-arrestin complementation, luminescence; inhibition, % at 20 µM; actives 0.32% (n = 330,000); AID 2521;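 active = inhibition above about 40% at 20 µM, limit read from the data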;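 also: cells challenged with 10 nM apelin-13 agonist together with compound; plate controls were apelin-13 plus DMSO wells for no effect and DMSO wells lacking apelin-13 for full effect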
# EBI2 antag = blocks human EBI2 receptor beta-arrestin signaling. inhibition, % at 5 µM. EBI2 beta-arrestin recruitment, luminescence, 7a,25-OHC stimulated. P32249. actives 0.81% (n = 360,000); in the data active = inhibition above about 38%;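 also: enzyme fragment complementation signal reports receptor beta-arrestin coupling in cells; 0% = agonist plus DMSO wells and 100% = wells without agonist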
# APJ ag = activates the human apelin receptor APJ. activation, % at 20 µM. actives 0.11% (n = 330,000). P35414. CHO-K1 APJ PathHunter beta-arrestin, luminescence; 0% DMSO wells, 100% apelin;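 active = activation more than six SD over the plate average, tested at 20 µM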;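 also: 0% = DMSO alone and 100% = apelin-13 at 10 nM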
#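 assay system = CHO-K1 APJ beta-arrestin complementation cell line | input = cell density 1000 per well | dosing = compound 20 µM once, DMSO 1% | timing = compound 90 min 25 °C, reagent 1 h | measured by = luminescence from split beta-galactosidase complementation, Galacton Star/Emerald II substrate | read-out basis = APJ agonist activity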
# CXCR6 inh = blocks human CXCR6 beta-arrestin recruitment; CHO-K1 PathHunter CXCR6 beta-arrestin, luminescence; inhibition, % at 20 µM; actives 0.36% (n = 360,000); AID 602244; in the data active = inhibition above about 34%, passing the limit was not always enough;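 also: antagonist mode with CXCL16 agonist at 10 nM final; 0% = 10 nM CXCL16 with DMSO and 100% = unstimulated wells without agonist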
# EBI2 antag conf = confirmation of human EBI2 receptor antagonists; shares compounds with EBI2 antag; AID 651997; actives 29% (n = 2,400); inhibition, % at 5 µM; EBI2 beta-arrestin luminescence, 7a,25-OHC antagonism;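 active = inhibition of at least 50%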
# EBI2 agonist = EBI2 agonism counter-screen; shares compounds with EBI2 antag; EBI2-expressing cells, agonist mode, luminescence, 60 min; 0% vehicle, 100% 7α,25-dihydroxycholesterol control; activation, % at 5 µM; 2,400 tested, under 10 active;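 active = activation of at least 50%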
# bGal counter = beta-galactosidase inhibition counter-screen. purified beta-galactosidase, luminescent Galacton Star, 15 min. shares compounds with EBI2 antag. inhibition, % at 5 µM. actives 1% (n = 2,400);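 active = replicate-average signal at least 3 plate SD below neutral wells, shown as high inhibition, flagging enzyme-inhibiting false positives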;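 also: 0% = DMSO wells with enzyme and 100% = wells lacking enzyme; higher means stronger loss of beta-gal luminescence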
# An asterisk follows results filed as active; . = no result shown. In the library only some 2.1% were active in any assay of this set; here they are far more common.
SMILES,HTR2A ag,CCR6 antag,APJ antag,EBI2 antag,APJ ag,CXCR6 inh,EBI2 antag conf,EBI2 agonist,bGal counter
COCCCn1c(SCc2ccccc2)nc2cc(OC)c(OC)cc2c1=N,-8,38,12,54*,-2,-8,48,-1,-2
COc1ccccc1N1CCN(C(=O)COc2ccc(Cl)cc2)CC1,-3,0,17,81*,7,-1,52*,1,4
Cc1onc(-c2ccccc2Cl)c1C(=O)N(C)Cc1ccccc1,-8,13,7,4,-1,7,.,.,.
Cc1ccc(C)c(S(=O)(=O)N2CCN(C(=O)CCNC(=O)c3ccc(Br)cc3)CC2)c1,-7,6,20,75*,-2,3,33,1,2
NC(=N\N=Cc1ccccc1)/C(N)=N/N=Cc1ccccc1,-6,9,.,48*,.,2,38,1,-3
CCOc1ccc(N2CC(C(=O)Nc3nnc(Cc4ccc(OC)cc4)s3)CC2=O)cc1 (configuration not stated),-4,2,6,7,-3,-6,.,.,.
CCN(Cc1ccccc1)c1cc2c(c3c1ccn3C)C1CCC2C1 (configuration not stated),4,.,.,2,.,3,.,.,.
CCOc1ccc(-c2nc(N)ncc2Oc2ccc(OC)cc2)c(O)c1,4,16,5,27,-2,7,.,.,.
Cc1c(Cl)cccc1NC(=O)NN1CCN(C)CC1,9,-1,-11,-13,2,2,.,.,.
Cc1ccc(S(=O)(=O)N2CCN(CC(=O)N/N=C/C=C/c3ccccc3)CC2)cc1,0,-5,-4,43*,0,-1,31,0,9
COc1ccc(CCNc2cc(-c3ccccc3)nc3ncnn23)cc1,7,15,5,45*,-2,-3,20,0,6
CC1CCC(NC(=O)CCC(=O)N2CC(C)Oc3ccccc32)CC1 (configuration not stated),-2,-1,14,-3,-6,0,.,.,.
O=C(NCc1ccc(F)cc1)C1CCCN(C(=O)Nc2ccccc2)C1 (configuration not stated),-1,-6,-2,50*,1,-2,19,0,6
COc1cc(C(=O)NC(=S)N(C)Cc2ccccc2)cc(OC)c1OC,-1,9,5,2,-6,5,.,.,.
COc1ccc(-c2nc3c(c(=O)[nH]c(=O)n3Cc3ccccc3)n2Cc2ccccc2)cc1,-4,8,-2,45*,-4,3,10,2,-7
Cc1cccc(N2CCN(C(=O)c3ccc4ccccc4c3)CC2C)c1 (configuration not stated),0,11,-2,65*,-2,1,42,-1,-15
COc1cc(/C=C(/C#N)C(=O)Nc2ccc(C)cc2)ccc1Oc1nc(Cl)ncc1F,-1,15,-24,49*,7,-4,46,-1,-13
O=C1N=C(N2CCCCC2)S/C1=C\c1ccc(Cl)cc1,1,14,15,86*,-1,0,55*,0,10
CCN(C[C@H]1N[C@@](C)(C(=O)OC)[C@H]2C(=O)N(C)C(=O)[C@@H]12)C(=O)Nc1ccc(F)cc1,-5,6,3,-7,-3,-2,.,.,.
Cc1ccc2nc(-c3cccnc3)cc(C(=O)Nc3ccccc3[N+](=O)[O-])c2c1,3,7,-31,48*,21,1,61*,1,5
